How the values were obtained:
K562 [1] = test: Concentration required to inhibit 50% of the cell proliferation of the Human myelogenous leukemia K562 cells.; type: functional, cell-based
Method in brief: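 K562 cells in log phase (RPMI 1640 + 10% FBS, 5% CO2, 37 °C), seeded at 1 × 10⁵ cells/mL and exposed continuously to compounds (0.5-100 µM, in saline) or saline for 48 h. Cells counted by Coulter counter; inhibition = % reduction in proliferation versus saline; IC50 = concentration giving 50% inhibition at 48 h.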

K562 [2] = test: Tested for the influence on the ribonucleotide (IMP) concentration in myelogenous leukemia K562 cell culture.; type: functional, Homo sapiens
Method in brief: (§1)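 Cultured K562 cells given 100 µM compound (2 µM for reference furanoside) or saline for 2 h at 37 °C, then centrifuged, washed once in cold saline and extracted with cold 10% trichloroacetic acid before nucleotide pool measurement.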

K562 [3] = test: Tested for the influence on the ribonucleotide (GTP) concentration in myelogenous leukemia K562 cell culture.; type: functional, Homo sapiens; method in brief: as §1
[4] = molecular target: Inosine-5'-monophosphate dehydrogenase (IMPDH) (Homo sapiens) (UniProt P20839+P12268); test: Inhibitory activity against Inosine-5'-monophosphate dehydrogenase in human myelogenous leukemia K562 cells in culture.; type: cell-based; conditions: concentration not given here
Inosine-5'-monophosphate dehydrogenase (IMPDH) (Homo sapiens), sequence (P20839 whole entry, looked up, other chains not shown): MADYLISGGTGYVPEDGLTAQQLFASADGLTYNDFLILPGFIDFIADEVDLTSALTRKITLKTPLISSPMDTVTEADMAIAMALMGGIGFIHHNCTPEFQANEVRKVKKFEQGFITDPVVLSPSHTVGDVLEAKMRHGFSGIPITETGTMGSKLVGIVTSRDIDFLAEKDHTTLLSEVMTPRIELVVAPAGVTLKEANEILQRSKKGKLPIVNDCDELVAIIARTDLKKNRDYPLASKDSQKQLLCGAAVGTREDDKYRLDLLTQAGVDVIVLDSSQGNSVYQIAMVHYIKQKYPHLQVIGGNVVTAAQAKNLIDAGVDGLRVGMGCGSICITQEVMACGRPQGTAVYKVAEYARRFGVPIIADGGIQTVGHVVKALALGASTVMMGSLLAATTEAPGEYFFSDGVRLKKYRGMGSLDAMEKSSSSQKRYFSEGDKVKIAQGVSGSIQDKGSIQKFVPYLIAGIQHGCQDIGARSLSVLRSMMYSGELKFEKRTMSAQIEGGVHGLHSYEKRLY

| SMILES | IC50 (K562 [1]) [µM] | Control (K562 [2]) [%] | Control (K562 [3]) [%] | inhibition [4] [%] |
| --- | --- | --- | --- | --- |
| NC(=O)c1csc([C@@H]2S[C@H](CO)[C@H](O)C2O)c1 (stereo not given in full) [THIOPHENTHIOFURIN] | 67 | 111 | 83.9 |  |
| NC(=O)c1csc([C@@H]2O[C@H](CO)[C@@H](O)[C@H]2O)c1 | 1.7 | 112 | 96.6 | 76 |
| NC(=O)c1coc([C@@H]2S[C@H](CO)[C@H](O)C2O)c1 (stereo not given in full) [FURANTHIOFURIN] | 4700 | 105 | 66.1 |  |

From ChEMBL document CHEMBL1132990, “Synthesis, conformational analysis, and biological activity of C-thioribonucleosides related to tiazofurin” (J Med Chem, 2000)
